Test results: publication PMC3228889 (International Journal of Cancer. Journal International du …, 2011)
Like-named read-outs stand apart in the source and are kept apart here.

Key:
MM1.S MM cells = experiment: MTT viability of MM1.S cells; format: cell-based, human
PAK1 = PAK1 (Homo sapiens, UniProt Q13153); conditions: read-out: IC50 kinase activity, PAK1; 10 concentrations, 100 μM highest
[1] = 5 mg/kg daily intraperitoneal, vs vehicle-treated mice
U266 MM cells [2] = experiment: MTT cell viability assay; format: cell-based, human; conditions: read-out: IC50 cell viability, U266, 72 hours
[3] = tested on: STAT3 downstream target genes; experiment: RT-PCR of STAT3 downstream target genes; format: cell-based, human; conditions: U266 and ARH-77, 24-h
[4] = tested on: normal human peripheral blood lymphocytes
IKKb = IKKb (Homo sapiens, UniProt O14920); conditions: read-out: IC50 kinase activity, IKKb; 10 concentrations, 100 μM highest
FAK = FAK (Homo sapiens, UniProt Q05397); conditions: read-out: IC50 kinase activity, FAK; 10 concentrations, 100 μM highest
JNK2 = JNK2 (Homo sapiens, UniProt P45984); conditions: read-out: IC50 kinase activity, JNK2; 10 concentrations, 100 μM highest
AKT2 = AKT2 (Homo sapiens, UniProt P31751); conditions: read-out: IC50 kinase activity, AKT2; 10 concentrations, 100 μM highest
LcK = LcK (Homo sapiens, UniProt P06239); conditions: read-out: IC50 kinase activity, LcK; 10 concentrations, 100 μM highest
STAT6 = STAT6 (Homo sapiens, UniProt P42226); experiment: Western blot, IL-4 induced STAT6 phosphorylation; format: cell-based; conditions: IM-9 human MM cells
In short: (§1)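 IM-9 cells were serum-starved for 24 h, then left untreated or pre-treated for 2 h with test compound (2.5–10 μM), a reference STAT3 inhibitor (2.5–20 μM) or DMSO. IL-4 (25ng/ml) was added, and cells were harvested 30 min later. Blots of RIPA lysates were probed for p-STAT4 (Tyr693) or p-STAT6 (Tyr641).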

PKC-a = PKC-a (Homo sapiens, UniProt P17252); conditions: read-out: IC50 kinase activity, PKC-a; 10 concentrations, 100 μM highest
STAT3 [5] = biological target: T1, STAT3 (Homo sapiens, UniProt P40763); experiment: STAT3 DNA binding activity in nuclear extracts; format: cell-based; conditions: 24 hours, U266 and ARH-77 MM cells
STAT3 [6] = biological target: T1, STAT3; experiment: Western blot, constitutive STAT3 phosphorylation; format: cell-based
In short: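 U266 and ARH-77 cells were treated with test compound or DMSO for 24 h. Primary CD138+ patient cells were isolated by positive magnetic selection (n=3 patients). Cells were lysed in cold RIPA buffer with protease inhibitors, run on SDS-PAGE and transferred to PVDF. Blots were probed for p-STAT3 (Tyr705) and total STAT3 and developed by chemiluminescence, with GAPDH as loading control.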

Src = experiment: Western blot, Src phosphorylation; format: cell-based, human; conditions: U266 and ARH-77 MM cells
In short: (§2)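 MM cells were treated with test compound (2.5, 5 or 10μM) or DMSO for 24 h, then lysed in cold RIPA buffer with protease inhibitors. Lysates were run on SDS-PAGE, transferred to PVDF and probed with antibodies to p-ERK1/2 (Thr202/Tyr204), p-Src (Tyr416), p-mTOR (Ser2448), or cleaved caspase-3 and cleaved PARP. Detection was by enhanced chemiluminescence, with GAPDH as loading control.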

JNK1 = JNK1 (Homo sapiens, UniProt P45983); conditions: read-out: IC50 kinase activity, JNK1; 10 concentrations, 100 μM highest
ARH-77 MM tumor cells = experiment: Mouse xenograft model; format: in vivo, NOD/SCID mice; conditions: 5 mg/kg daily intraperitoneal, vs DMSO
Fyn = Fyn (Homo sapiens, UniProt P06241); conditions: read-out: IC50 kinase activity, Fyn; 10 concentrations, 100 μM highest
CSK = CSK (Homo sapiens, UniProt P41240); conditions: read-out: IC50 kinase activity, CSK; 10 concentrations, 100 μM highest
Fgr = Fgr (Homo sapiens, UniProt P09769); conditions: read-out: IC50 kinase activity, Fgr; 10 concentrations, 100 μM highest
ARH-77 MM cells [7] = experiment: Annexin-V/PI flow cytometry apoptosis; format: cell-based, human; conditions: 24 hours
In short: (§3)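 Cells were treated with test compound or DMSO for 24 h, harvested, washed in cold PBS and resuspended in 1× binding buffer at 1 × 10^6 cells/ml. Annexin V-FITC and PI were added for 15 min at RT in the dark. Analysis was by flow cytometry within 1 h. Results come from at least 3 independent experiments, compared with DMSO by Mann-Whitney test.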

STAT3 [8] = biological target: T1, STAT3; experiment: STAT3 nuclear localization, immunofluorescence staining; format: cell-based; conditions: U266 cells
U266 MM cells [9] = experiment: Annexin-V/PI flow cytometry apoptosis; format: cell-based, human; conditions: 24 hours
In short: as §3

FGFR2 = FGFR2 (Homo sapiens, UniProt P21802); conditions: read-out: IC50 kinase activity, FGFR2; 10 concentrations, 100 μM highest
U266 cells = experiment: Synergy of LLL12 and lenalidomide, combinational index; format: cell-based, human; conditions: LLL12 combined with lenalidomide, U266, all combinations; CI < 1 = synergism
JAK3 = JAK3 (Homo sapiens, UniProt P52333); conditions: read-out: IC50 kinase activity, JAK3; 10 concentrations, 100 μM highest
ZAP-70 = ZAP-70 (Homo sapiens, UniProt P43403); conditions: read-out: IC50 kinase activity, ZAP-70; 10 concentrations, 100 μM highest
[10] = tested on: normal human marrow [CD138(−)] cells; conditions: 10μM, 24h, MTS
BRK = BRK (Homo sapiens, UniProt Q13882); conditions: read-out: IC50 kinase activity, BRK; 10 concentrations, 100 μM highest
PKC-d = PKC-d (Homo sapiens, UniProt Q05655); conditions: read-out: IC50 kinase activity, PKC-d; 10 concentrations, 100 μM highest
RPMI-8226 = experiment: Western blot, cleaved caspase-3 and PARP; format: cell-based, human; conditions: IL-6 independent RPMI-8226, P-STAT3 too low to be detected
In short: as §2

PAK2 = PAK2 (Homo sapiens, UniProt Q13177); conditions: read-out: IC50 kinase activity, PAK2; 10 concentrations, 100 μM highest
ARH-77 MM cells [11] = experiment: MTT cell viability assay; format: cell-based, human; conditions: read-out: IC50 cell viability, ARH-77, 72 hours
ERK(1/2) = experiment: Western blot, ERK; format: cell-based, human
In short: as §2

STAT3 [12] = biological target: T1, STAT3; experiment: Western blot, IL-6 and IFN-α induced STAT3 phosphorylation; format: cell-based; conditions: MM.1S, 2 hours pre-treatment, 30 minutes stimulation
[13] = tested on: twenty one purified human protein kinases
STAT4 = STAT4 (Homo sapiens, UniProt Q14765); experiment: Western blot, IL-4 induced STAT4 phosphorylation; format: cell-based; conditions: IM-9 human MM cells
In short: as §1

CDK1/CyclinB = CDK1/CyclinB (Homo sapiens, UniProt P06493); conditions: read-out: IC50 kinase activity, CDK1/CyclinB; 10 concentrations, 100 μM highest
STAT1 = STAT1 (Homo sapiens, UniProt P42224); experiment: Western blot, cytokine-induced STAT1 phosphorylation; format: cell-based; conditions: MM.1S, IFN-α stimulated, 2 hours pre-treatment
In short: (§4)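 MM.1S cells were serum-starved for 24 h, then pre-treated for 2 h with test compound (2.5–10 μM), a reference STAT3 inhibitor (2.5–20 μM) or DMSO. IFN-α (25ng/ml) was added for 30 min in the presence or absence of test compound. Western blots of RIPA lysates were probed for p-STAT1 (Tyr701) or p-STAT2 (Tyr690).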

mTOR = experiment: Western blot, mTOR phosphorylation; format: cell-based, human; conditions: U266 and ARH-77 MM cells
In short: as §2

BMX = BMX (Homo sapiens, UniProt P51813); conditions: read-out: IC50 kinase activity, BMX; 10 concentrations, 100 μM highest
PDGFR-a = PDGFR-a (Homo sapiens, UniProt P16234); conditions: read-out: IC50 kinase activity, PDGFR-a; 10 concentrations, 100 μM highest
STAT2 = STAT2 (Homo sapiens, UniProt P52630); experiment: Western blot, cytokine-induced STAT2 phosphorylation; format: cell-based; conditions: MM.1S, IFN-α stimulated, 2 hours pre-treatment
In short: as §4

Lyn = Lyn (Homo sapiens, UniProt P07948); conditions: read-out: IC50 kinase activity, Lyn; 10 concentrations, 100 μM highest
Chain of Lyn (P07948 whole entry): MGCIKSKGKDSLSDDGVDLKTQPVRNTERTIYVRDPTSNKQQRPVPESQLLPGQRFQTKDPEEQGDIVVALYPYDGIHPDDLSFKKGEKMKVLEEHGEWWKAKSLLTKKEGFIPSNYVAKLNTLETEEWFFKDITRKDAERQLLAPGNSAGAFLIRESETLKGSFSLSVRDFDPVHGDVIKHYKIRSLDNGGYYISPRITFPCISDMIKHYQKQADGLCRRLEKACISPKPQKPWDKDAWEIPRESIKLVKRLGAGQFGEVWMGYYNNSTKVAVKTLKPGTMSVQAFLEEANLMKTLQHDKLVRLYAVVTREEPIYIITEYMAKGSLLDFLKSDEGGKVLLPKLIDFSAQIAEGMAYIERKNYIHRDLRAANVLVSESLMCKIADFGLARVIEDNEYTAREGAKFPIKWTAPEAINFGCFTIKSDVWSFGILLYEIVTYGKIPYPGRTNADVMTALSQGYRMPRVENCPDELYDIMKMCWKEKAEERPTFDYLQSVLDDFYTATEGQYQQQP

T1 sequence (P40763 whole entry): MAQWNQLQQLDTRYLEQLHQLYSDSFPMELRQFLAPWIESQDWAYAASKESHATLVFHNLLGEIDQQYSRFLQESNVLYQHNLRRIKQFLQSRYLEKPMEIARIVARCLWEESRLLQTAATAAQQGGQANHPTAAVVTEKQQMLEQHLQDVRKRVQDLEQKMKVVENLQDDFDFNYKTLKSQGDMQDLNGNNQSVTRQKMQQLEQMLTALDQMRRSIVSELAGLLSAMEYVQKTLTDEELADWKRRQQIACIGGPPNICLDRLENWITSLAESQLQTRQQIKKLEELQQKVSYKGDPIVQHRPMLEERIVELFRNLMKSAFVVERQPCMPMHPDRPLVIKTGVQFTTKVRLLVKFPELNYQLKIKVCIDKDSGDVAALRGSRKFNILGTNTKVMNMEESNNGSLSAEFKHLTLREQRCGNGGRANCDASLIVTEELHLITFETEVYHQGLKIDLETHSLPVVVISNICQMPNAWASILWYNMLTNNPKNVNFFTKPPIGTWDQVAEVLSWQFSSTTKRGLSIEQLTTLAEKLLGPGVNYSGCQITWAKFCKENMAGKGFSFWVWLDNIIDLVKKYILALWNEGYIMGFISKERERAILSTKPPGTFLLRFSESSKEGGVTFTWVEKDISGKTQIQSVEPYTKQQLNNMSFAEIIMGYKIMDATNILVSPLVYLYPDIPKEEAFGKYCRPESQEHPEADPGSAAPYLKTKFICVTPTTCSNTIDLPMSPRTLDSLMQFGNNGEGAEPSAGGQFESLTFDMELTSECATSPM
Chain of Fyn (P06241 whole entry): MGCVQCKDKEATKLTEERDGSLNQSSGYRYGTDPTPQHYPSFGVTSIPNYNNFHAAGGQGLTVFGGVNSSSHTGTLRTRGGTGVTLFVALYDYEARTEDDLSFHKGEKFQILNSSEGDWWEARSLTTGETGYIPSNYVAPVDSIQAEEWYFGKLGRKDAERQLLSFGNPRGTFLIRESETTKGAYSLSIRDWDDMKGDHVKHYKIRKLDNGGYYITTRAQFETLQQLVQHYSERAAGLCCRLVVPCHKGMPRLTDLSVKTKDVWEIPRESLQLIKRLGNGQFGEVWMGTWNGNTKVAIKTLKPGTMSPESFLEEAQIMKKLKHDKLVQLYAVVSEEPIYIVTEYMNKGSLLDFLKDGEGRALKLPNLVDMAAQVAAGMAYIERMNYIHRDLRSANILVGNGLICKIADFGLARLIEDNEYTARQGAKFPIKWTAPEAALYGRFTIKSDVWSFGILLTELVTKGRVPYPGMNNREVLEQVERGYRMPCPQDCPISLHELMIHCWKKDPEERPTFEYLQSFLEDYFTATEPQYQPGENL
Chain of IKKb (O14920 whole entry): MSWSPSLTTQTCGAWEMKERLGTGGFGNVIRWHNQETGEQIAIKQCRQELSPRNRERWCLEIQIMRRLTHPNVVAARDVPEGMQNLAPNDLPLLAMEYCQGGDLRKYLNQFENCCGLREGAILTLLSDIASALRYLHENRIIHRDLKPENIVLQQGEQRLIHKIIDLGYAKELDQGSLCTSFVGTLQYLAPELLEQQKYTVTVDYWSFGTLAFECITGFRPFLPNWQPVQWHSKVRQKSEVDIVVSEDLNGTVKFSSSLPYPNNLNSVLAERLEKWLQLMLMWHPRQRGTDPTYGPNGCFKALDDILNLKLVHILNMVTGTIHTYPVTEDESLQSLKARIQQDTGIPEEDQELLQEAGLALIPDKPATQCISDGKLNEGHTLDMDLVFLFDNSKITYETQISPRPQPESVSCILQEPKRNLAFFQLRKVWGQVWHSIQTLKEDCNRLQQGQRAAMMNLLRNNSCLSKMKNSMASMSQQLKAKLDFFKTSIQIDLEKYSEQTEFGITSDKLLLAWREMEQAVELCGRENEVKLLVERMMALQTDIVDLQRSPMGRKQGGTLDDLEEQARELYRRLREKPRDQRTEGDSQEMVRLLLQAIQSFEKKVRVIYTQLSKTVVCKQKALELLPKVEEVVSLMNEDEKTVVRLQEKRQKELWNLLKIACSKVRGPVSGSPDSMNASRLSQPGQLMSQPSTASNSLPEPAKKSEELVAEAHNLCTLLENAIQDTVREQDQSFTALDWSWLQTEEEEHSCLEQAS
Chain of FAK (Q05397 whole entry): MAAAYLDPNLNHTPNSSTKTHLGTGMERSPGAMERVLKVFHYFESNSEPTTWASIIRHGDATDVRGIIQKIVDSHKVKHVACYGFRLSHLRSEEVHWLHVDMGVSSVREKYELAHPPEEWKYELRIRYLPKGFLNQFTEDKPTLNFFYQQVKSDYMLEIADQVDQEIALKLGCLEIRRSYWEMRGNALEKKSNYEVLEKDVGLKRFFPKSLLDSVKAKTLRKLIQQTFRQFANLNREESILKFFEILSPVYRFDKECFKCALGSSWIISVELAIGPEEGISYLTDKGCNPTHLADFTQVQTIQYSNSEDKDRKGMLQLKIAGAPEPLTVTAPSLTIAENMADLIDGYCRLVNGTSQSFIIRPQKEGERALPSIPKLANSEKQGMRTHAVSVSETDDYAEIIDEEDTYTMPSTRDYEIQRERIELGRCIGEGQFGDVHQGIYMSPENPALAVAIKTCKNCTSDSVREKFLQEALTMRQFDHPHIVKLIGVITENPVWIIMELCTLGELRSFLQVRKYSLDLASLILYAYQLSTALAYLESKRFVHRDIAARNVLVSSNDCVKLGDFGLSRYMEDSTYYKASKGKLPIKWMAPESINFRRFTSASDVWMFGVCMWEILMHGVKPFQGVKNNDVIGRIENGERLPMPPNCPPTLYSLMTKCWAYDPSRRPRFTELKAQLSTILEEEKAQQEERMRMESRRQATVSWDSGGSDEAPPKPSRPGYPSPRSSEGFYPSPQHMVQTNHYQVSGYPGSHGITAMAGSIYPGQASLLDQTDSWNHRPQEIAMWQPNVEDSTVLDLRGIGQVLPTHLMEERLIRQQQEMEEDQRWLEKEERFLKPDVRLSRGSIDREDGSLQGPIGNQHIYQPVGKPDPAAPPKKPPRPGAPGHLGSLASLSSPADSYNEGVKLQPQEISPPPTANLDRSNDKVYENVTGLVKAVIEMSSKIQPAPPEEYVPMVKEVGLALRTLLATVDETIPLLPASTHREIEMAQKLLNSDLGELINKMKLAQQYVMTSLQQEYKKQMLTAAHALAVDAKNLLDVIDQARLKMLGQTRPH
Chain of BRK (Q13882 whole entry): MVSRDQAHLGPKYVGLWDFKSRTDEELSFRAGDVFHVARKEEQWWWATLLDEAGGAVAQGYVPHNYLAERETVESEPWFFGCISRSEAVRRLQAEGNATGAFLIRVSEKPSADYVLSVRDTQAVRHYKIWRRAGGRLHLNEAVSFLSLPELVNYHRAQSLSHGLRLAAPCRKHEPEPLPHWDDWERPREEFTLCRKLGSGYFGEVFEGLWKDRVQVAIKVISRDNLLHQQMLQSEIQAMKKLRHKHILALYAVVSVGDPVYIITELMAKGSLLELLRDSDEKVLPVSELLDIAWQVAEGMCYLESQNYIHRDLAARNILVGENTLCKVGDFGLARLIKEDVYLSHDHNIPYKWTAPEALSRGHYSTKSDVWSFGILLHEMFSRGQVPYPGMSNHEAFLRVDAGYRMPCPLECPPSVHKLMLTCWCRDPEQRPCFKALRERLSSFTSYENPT

## NS(=O)(=O)c1cccc2c1C(=O)c1cccc(O)c1C2=O [LLL12]
MM1.S MM cells; IL-6 for 48 hours, MTT
  IL-6 increased cell proliferation/viability: blocked
PAK1
  IC50: > 100 µM
[1]
  bodyweights of treated mice: not reduced
U266 MM cells [2]
  IC50: 490 nM
[3]
  transcription of cyclin D1, survivin, Bcl-2, Bcl-XL, DNMT1: inhibition of the transcription of all five
[4]
  effect on normal cells: little effects
IKKb
  IC50: > 100 µM
FAK
  IC50: > 100 µM
JNK2
  IC50: > 100 µM
AKT2
  IC50: 91.8 µM
LcK
  IC50: > 100 µM
STAT6
  STAT6 phosphorylation by IL-4: did not prevent phosphorylation
PKC-a
  IC50: > 100 µM
STAT3 [5]; 2.5μM
  reduction of STAT3 DNA binding activity: 30–33%
STAT3 [5]; 5μM
  reduction of STAT3 DNA binding activity: 58–69%
STAT3 [6]; U266 and ARH-77, 2.5μM or 5μM, 24 hours
  STAT3 phosphorylation at Tyr 705: inhibited STAT3 phosphorylation
STAT3 [6]; primary human MM cells from three patients
  STAT3 phosphorylation: inhibited STAT3 phosphorylation
Src
  phosphorylation of Src: not reduced significantly
JNK1
  IC50: > 100 µM
ARH-77 MM tumor cells; Western blot
  STAT3 phosphorylation in tumors: inhibited STAT3 phosphorylation
ARH-77 MM tumor cells; p < 0.05
  tumor volume: significantly suppressed
  tumor weight: significantly suppressed
Fyn
  IC50: > 100 µM
CSK
  IC50: 73.9 µM
Fgr
  IC50: 57.2 µM
ARH-77 MM cells [7]; ARH-77, 2.5μM
  Apoptosis (Annexin V/PI): 70.8%
ARH-77 MM cells [7]; ARH-77, 5μM
  Apoptosis (Annexin V/PI): 73.5%
STAT3 [8]
  STAT3 nuclear localization: most STAT3 was retained in cytoplasm and absent in nuclei
U266 MM cells [9]; U266, 2.5μM
  Apoptosis (Annexin V/PI): 38.2%
U266 MM cells [9]; U266, 5μM
  Apoptosis (Annexin V/PI): 53.3%
FGFR2
  IC50: > 100 µM
U266 cells
  Combinational Index (CI): less than 1
JAK3
  IC50: 89.7 µM
ZAP-70
  IC50: > 100 µM
[10]
  effect on normal cells: little effects
BRK
  IC50: > 100 µM
PKC-d
  IC50: > 100 µM
RPMI-8226
  cleaved caspase-3 and cleaved PARP: did not induce
PAK2
  IC50: > 100 µM
ARH-77 MM cells [11]
  IC50: 1960 nM
ERK(1/2); ARH-77 MM cells, 5μM
  phosphorylation of ERK(1/2): slightly reduced
ERK(1/2); U266 MM cells
  phosphorylation of ERK(1/2): even increased
STAT3 [12]
  IL-6 and IFN-α induced STAT3 phosphorylation: prevented phosphorylation of STAT3
[13]; read-out: IC50, kinases which contain an SH2 domain, BMX, BRK, CSK, Fgr, Fyn, JAK3, LcK, Lyn, ZAP-70, 57.19 μM to > 100 μM
  IC50: ≥ 57.2 µM
[13]; read-out: IC50, other protein kinases, AKT2, CDK1/cyclin B, FAK, FGFR2, IKKβ, JNK1, JNK2, PAK1, PAK2, PDGFR-α, PKC-α, PKC-δ, 91.76 μM to > 100 μM
  IC50: ≥ 91.8 µM
STAT4
  STAT4 phosphorylation by IL-4: did not prevent phosphorylation
CDK1/CyclinB
  IC50: > 100 µM
STAT1
  STAT1 phosphorylation: but not STAT1 or STAT2
mTOR
  phosphorylation of mTOR: not reduced significantly
BMX
  IC50: > 100 µM
PDGFR-a
  IC50: > 100 µM
STAT2
  STAT2 phosphorylation: but not STAT1 or STAT2
Lyn
  IC50: > 100 µM

## Nc1cccc2c1CN(C1CCC(=O)NC1=O)C2=O (stereo not shown) [lenalidomide, Lenalidomide, reference compound]
MM1.S MM cells; lenalidomide alone
  cell viability: dose-dependent reduction of cell viability

## O=[N+]([O-])c1ccc2c(c1)S(=O)(=O)C=C2 [Stattic, reference compound]
STAT3 [12]
  IL-6 and IFN-α induced STAT3 phosphorylation: much less potent than LLL12
